# Measurements published in ChEMBL document CHEMBL1133165, “Synthesis and cytostatic activity of substituted 6-phenylpurine bases and nucleosides: application of the Suzuki-Miyaura cross-coupling reactions of 6-chloropurine derivatives with phenylboronic acids” (J Med Chem, 2000).
# Tested on: CCRF-CEM
# Test: In vitro inhibition of cell growth (Cytostatic activity) of human T-lymphoblastoid CCRF-CEM cell line (ATCC CCL 119)
# Assay type: functional, cell-based
# In short: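 CCRF-CEM cells grown in RPMI 1640 with L-glutamine (0.3 g/L) and 10% bovine serum, seeded at 10⁵ mL^-1. After 24 h at 37 °C under CO₂, compounds were added at five concentrations. Cells were counted with a cell counter 72 h after addition. IC50 values were derived from the counts.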
row,Structure (SMILES),IC50 [µM]
1,COc1ccc(-c2ncnc3c2ncn3[C@@H]2O[C@H](COC(C)=O)[C@@H](OC(C)=O)[C@H]2OC(C)=O)cc1,4.3
2,CC(=O)OC[C@H]1O[C@@H](n2cnc3c(-c4ccc(F)c(F)c4)ncnc32)[C@H](OC(C)=O)[C@@H]1OC(C)=O,8.3
3,CC(=O)OC[C@H]1O[C@@H](n2cnc3c(-c4ccccc4)ncnc32)[C@H](OC(C)=O)[C@@H]1OC(C)=O,10.5
4,CC(=O)OC[C@H]1O[C@@H](n2cnc3c(-c4ccc(Cl)cc4)ncnc32)[C@H](OC(C)=O)[C@@H]1OC(C)=O,4.3
5,COc1cccc(-c2ncnc3c2ncn3C2O[C@H](CO)[C@@H](O)[C@H]2O)c1 (some centres not stated),4.8

# Further lines, results first:
row,IC50 [µM],Structure (SMILES)
1,0.7,OC[C@H]1O[C@@H](n2cnc3c(-c4ccccc4)ncnc32)[C@H](O)[C@@H]1O
2,4,CC(=O)OC[C@H]1O[C@@H](n2cnc3c(-c4ccc(F)cc4)ncnc32)[C@H](OC(C)=O)[C@@H]1OC(C)=O
3,3.8,CCOc1ccc(-c2ncnc3c2ncn3[C@@H]2O[C@H](COC(C)=O)[C@@H](OC(C)=O)[C@H]2OC(C)=O)cc1
4,0.6,CCOc1ccc(-c2ncnc3c2ncn3C2O[C@H](CO)[C@@H](O)[C@H]2O)cc1 (some centres not stated)
5,0.25,COc1ccc(-c2ncnc3c2ncn3C2O[C@H](CO)[C@@H](O)[C@H]2O)cc1 (some centres not stated)
6,1.4,OC[C@H]1OC(n2cnc3c(-c4ccc(F)c(F)c4)ncnc32)[C@H](O)[C@@H]1O (some centres not stated)
7,0.75,OC[C@H]1OC(n2cnc3c(-c4ccc(F)cc4)ncnc32)[C@H](O)[C@@H]1O (some centres not stated)
8,1.5,Cc1ccc(-c2ncnc3c2ncn3C2O[C@H](CO)[C@@H](O)[C@H]2O)cc1 (some centres not stated)
9,0.9,OC[C@H]1OC(n2cnc3c(-c4ccc(Cl)cc4)ncnc32)[C@H](O)[C@@H]1O (some centres not stated)

# Tested on: CCRF-CEM
# Test: In vitro inhibition of cell growth (Cytostatic activity) of human T-lymphoblastoid CCRF-CEM cell line (ATCC CCL 119); inhibition @ 10 uM/L
# Assay type: functional
row,Structure (SMILES),Inhibition [%]
1,CC(=O)OC[C@H]1O[C@@H](n2cnc3c(-c4ccc(F)cc4F)ncnc32)[C@H](OC(C)=O)[C@@H]1OC(C)=O,<20
2,CC(=O)OC[C@H]1O[C@@H](n2cnc3c(-c4ccccc4C)ncnc32)[C@H](OC(C)=O)[C@@H]1OC(C)=O,<20
3,CC(=O)OC[C@H]1O[C@@H](n2cnc3c(-c4ccc(C)cc4)ncnc32)[C@H](OC(C)=O)[C@@H]1OC(C)=O,<20
4,COc1cccc(-c2ncnc3c2ncn3[C@@H]2O[C@H](COC(C)=O)[C@@H](OC(C)=O)[C@H]2OC(C)=O)c1,<20
5,Cc1ccccc1-c1ncnc2c1ncn2C1O[C@H](CO)[C@@H](O)[C@H]1O (some centres not stated),<20

# Tested on: HeLa
# Test: In vitro inhibition of cell growth (Cytostatic activity) of human cervix carcinoma HeLa S3 cells (ATCC CCL 2.2)
# Assay type: functional, cell-based
row,Structure (SMILES),IC50 [µM]
1,COc1ccc(-c2ncnc3c2ncn3[C@@H]2O[C@H](COC(C)=O)[C@@H](OC(C)=O)[C@H]2OC(C)=O)cc1,19
2,CC(=O)OC[C@H]1O[C@@H](n2cnc3c(-c4ccc(F)c(F)c4)ncnc32)[C@H](OC(C)=O)[C@@H]1OC(C)=O,15

# Continued, values first:
row,IC50 [µM],Structure (SMILES)
1,2.7,OC[C@H]1O[C@@H](n2cnc3c(-c4ccccc4)ncnc32)[C@H](O)[C@@H]1O
2,15,CC(=O)OC[C@H]1O[C@@H](n2cnc3c(-c4ccc(F)cc4)ncnc32)[C@H](OC(C)=O)[C@@H]1OC(C)=O
3,5,CCOc1ccc(-c2ncnc3c2ncn3C2O[C@H](CO)[C@@H](O)[C@H]2O)cc1 (some centres not stated)
4,4.3,COc1ccc(-c2ncnc3c2ncn3C2O[C@H](CO)[C@@H](O)[C@H]2O)cc1 (some centres not stated)
5,2.5,OC[C@H]1OC(n2cnc3c(-c4ccc(F)c(F)c4)ncnc32)[C@H](O)[C@@H]1O (some centres not stated)
6,2.5,OC[C@H]1OC(n2cnc3c(-c4ccc(F)cc4)ncnc32)[C@H](O)[C@@H]1O (some centres not stated)
7,5,OC[C@H]1OC(n2cnc3c(-c4ccc(Cl)cc4)ncnc32)[C@H](O)[C@@H]1O (some centres not stated)

# Tested on: HeLa
# Test: In vitro inhibition of cell growth (Cytostatic activity) of human cervix carcinoma HeLa S3 cells (ATCC CCL 2.2); inhibition @ 10 uM/L
# Assay type: functional
row,Structure (SMILES),Inhibition [%]
1,CC(=O)OC[C@H]1O[C@@H](n2cnc3c(-c4ccc(F)cc4F)ncnc32)[C@H](OC(C)=O)[C@@H]1OC(C)=O,<20
2,CC(=O)OC[C@H]1O[C@@H](n2cnc3c(-c4ccccc4C)ncnc32)[C@H](OC(C)=O)[C@@H]1OC(C)=O,<20
3,CC(=O)OC[C@H]1O[C@@H](n2cnc3c(-c4ccc(C)cc4)ncnc32)[C@H](OC(C)=O)[C@@H]1OC(C)=O,<20
4,CC(=O)OC[C@H]1O[C@@H](n2cnc3c(-c4ccccc4)ncnc32)[C@H](OC(C)=O)[C@@H]1OC(C)=O,<20
5,COc1cccc(-c2ncnc3c2ncn3[C@@H]2O[C@H](COC(C)=O)[C@@H](OC(C)=O)[C@H]2OC(C)=O)c1,<20
6,CC(=O)OC[C@H]1O[C@@H](n2cnc3c(-c4ccc(Cl)cc4)ncnc32)[C@H](OC(C)=O)[C@@H]1OC(C)=O,<20
7,CCOc1ccc(-c2ncnc3c2ncn3[C@@H]2O[C@H](COC(C)=O)[C@@H](OC(C)=O)[C@H]2OC(C)=O)cc1,<20
8,Cc1ccccc1-c1ncnc2c1ncn2C1O[C@H](CO)[C@@H](O)[C@H]1O (some centres not stated),<20

# Tested on: L1210
# Test: In vitro inhibition of cell growth (Cytostatic activity) of mouse leukemia L1210 cells (ATCC CCL 219); inhibition @ 10 uM/L
# Assay type: functional
row,Structure (SMILES),Inhibition [%]
1,CC(=O)OC[C@H]1O[C@@H](n2cnc3c(-c4ccc(F)cc4)ncnc32)[C@H](OC(C)=O)[C@@H]1OC(C)=O,<20
2,CC(=O)OC[C@H]1O[C@@H](n2cnc3c(-c4ccc(F)cc4F)ncnc32)[C@H](OC(C)=O)[C@@H]1OC(C)=O,<20
3,CC(=O)OC[C@H]1O[C@@H](n2cnc3c(-c4ccccc4C)ncnc32)[C@H](OC(C)=O)[C@@H]1OC(C)=O,<20
4,CC(=O)OC[C@H]1O[C@@H](n2cnc3c(-c4ccc(C)cc4)ncnc32)[C@H](OC(C)=O)[C@@H]1OC(C)=O,<20
5,CC(=O)OC[C@H]1O[C@@H](n2cnc3c(-c4ccc(F)c(F)c4)ncnc32)[C@H](OC(C)=O)[C@@H]1OC(C)=O,<20
6,CC(=O)OC[C@H]1O[C@@H](n2cnc3c(-c4ccccc4)ncnc32)[C@H](OC(C)=O)[C@@H]1OC(C)=O,<20
7,COc1cccc(-c2ncnc3c2ncn3[C@@H]2O[C@H](COC(C)=O)[C@@H](OC(C)=O)[C@H]2OC(C)=O)c1,<20
8,CC(=O)OC[C@H]1O[C@@H](n2cnc3c(-c4ccc(Cl)cc4)ncnc32)[C@H](OC(C)=O)[C@@H]1OC(C)=O,<20
9,CCOc1ccc(-c2ncnc3c2ncn3[C@@H]2O[C@H](COC(C)=O)[C@@H](OC(C)=O)[C@H]2OC(C)=O)cc1,<20
10,Cc1ccccc1-c1ncnc2c1ncn2C1O[C@H](CO)[C@@H](O)[C@H]1O (some centres not stated),<20

# Tested on: L1210
# Test: In vitro inhibition of cell growth (Cytostatic activity) of mouse leukemia L1210 cells (ATCC CCL 219)
# Assay type: functional, cell-based
row,IC50 [µM],Structure (SMILES)
1,9,OC[C@H]1O[C@@H](n2cnc3c(-c4ccccc4)ncnc32)[C@H](O)[C@@H]1O
2,17,COc1ccc(-c2ncnc3c2ncn3[C@@H]2O[C@H](COC(C)=O)[C@@H](OC(C)=O)[C@H]2OC(C)=O)cc1
3,2.5,CCOc1ccc(-c2ncnc3c2ncn3C2O[C@H](CO)[C@@H](O)[C@H]2O)cc1 (some centres not stated)
4,1.5,COc1ccc(-c2ncnc3c2ncn3C2O[C@H](CO)[C@@H](O)[C@H]2O)cc1 (some centres not stated)
5,20,OC[C@H]1OC(n2cnc3c(-c4ccc(F)c(F)c4)ncnc32)[C@H](O)[C@@H]1O (some centres not stated)
6,4.5,OC[C@H]1OC(n2cnc3c(-c4ccc(F)cc4)ncnc32)[C@H](O)[C@@H]1O (some centres not stated)
